Data on ten compounds can be found in ChEMBL document CHEMBL3351787, “Electrophilic warhead-based design of compounds preventing NLRP3 inflammasome-dependent pyroptosis” (J Med Chem, 2014).

In one data set the test system is THP-1. Briefly: (§1) Antipyroptotic activity in PMA-differentiated and LPS-primed human THP1 cells assessed as decrease in nigericin-induced pyroptosis measured as LDH activity after 1 hrs pretreated with 10 uM nigericin for 1.5 hrs by colorimetric assay. The format is functional, cell-based. The procedure, abridged: (§2)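 Differentiated (PMA) and LPS-primed THP-1 cells received compound at 0.001-10 μM 1 h ahead of nigericin (10 μM, 1.5 h). Supernatant LDH activity measured by colorimetric assay, expressed as decrease of cell death vs vehicle alone; pEC50 derived from concentration-response curves. Mean±SEM, ≥4 experiments in triplicate.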

Data set [1] in a line: as §1. The format is functional, cell-based. As to conditions: thp-1. The procedure, abridged:
as §2

Data set [2] can be described thus: Cytotoxicity against human HK2 cells assessed as cell viability after 72 hrs by MTT assay. As to conditions: read-out: TC50. The format is cell-based, HK-2. The procedure, abridged: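 MTT viability assay in human renal epithelial HK-2 cells. TC50 defined as molar concentration lowering HK-2 viability by 50%.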
(Formazan colour is commonly taken as a measure of viable cells.)

Data set [3] in a line: Antipyroptotic activity in PMA-differentiated and LPS-primed human THP1 cells assessed as decrease in ATP-induced pyroptosis measured as LDH activity at 10 uM after 1 hrs by colorimetric assay. The format is functional. Conditions: THP-1, 1 h.
A short description of data set [4]: Antipyroptotic activity in PMA-differentiated and LPS-primed human THP1 cells assessed as decrease in ATP-induced pyroptosis measured as LDH activity after 1 hrs pretreated with 5 mM ATP for 1 hr by colorimetric assay. The format is functional, cell-based. As to conditions: thp-1. The procedure, abridged: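 PMA-differentiated, LPS-primed THP-1 cells pre-treated 1 h with compound (0.001-10 μM), then ATP 5 mM for 1 h. LDH in collected supernatant read colorimetrically; output as decrease of cell death vs vehicle. EC50 taken as concentration giving 50% of maximal possible effect. Mean±SEM of at least four experiments in triplicate.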

Data set [5] can be described thus: Activation of Keap1-Nrf2 pathway in human THP1 cells assessed as NFE2L2 marker gene expression level at 10 uM after 2 hrs by RT-PCR analysis. The format is functional, cell-based. Conditions: THP-1.
The target of data set [6] is T1, Caspase-1 (Homo sapiens) (UniProt P29466).
T1 sequence (whole entry): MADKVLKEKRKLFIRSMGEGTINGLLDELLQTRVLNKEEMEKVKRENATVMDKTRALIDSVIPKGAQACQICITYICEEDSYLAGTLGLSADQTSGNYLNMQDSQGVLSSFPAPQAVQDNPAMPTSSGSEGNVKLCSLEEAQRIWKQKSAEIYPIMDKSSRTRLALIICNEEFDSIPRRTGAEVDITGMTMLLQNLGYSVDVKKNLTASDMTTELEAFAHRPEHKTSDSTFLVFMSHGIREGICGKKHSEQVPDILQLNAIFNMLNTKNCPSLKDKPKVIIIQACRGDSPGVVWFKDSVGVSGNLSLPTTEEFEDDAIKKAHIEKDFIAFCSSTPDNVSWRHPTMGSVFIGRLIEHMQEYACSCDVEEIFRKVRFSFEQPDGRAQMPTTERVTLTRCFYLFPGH
Briefly: Inhibition of caspase 1 (unknown origin) using N-acetyl-Tyr-Val-Ala-Asp-para-nitroanilide substrate assessed as rate of para-nitroanilide release after 15 to 60 mins preincubation by spectrophotometric assay. The gist of the method:
(§3)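 Caspase-1 from THP-1 cell cultures (50 U) pre-incubated 15-60 min with compound at 0.01-10 μM, then activity followed continuously by pNA release from Ac-YVAD-pNA (200 μM; 1 h) at 405 nm. kobs at each concentration used to obtain kinact (irreversible first-order rate) and Ki = k-1/k1.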

Data set [7] addresses T1, Caspase-1 (Homo sapiens). Briefly: Inhibition of caspase 1 (unknown origin) using N-acetyl-Tyr-Val-Ala-Asp-para-nitroanilide substrate assessed as rate of para-nitroanilide release at 0.01 to 10 uM by spectrophotometric assay. Conditions: TDE = time-dependent effect. The procedure, abridged:
as §3

Data set [8] in a line: Activation of KIea[1/Nrf2 pathway in human THP1 cells assessed as HMOX1 marker gene expression level at 10 uM after 2 hrs by RT-PCR analysis. Type of data set: functional, cell-based. As to conditions: THP-1.
Data set [9] is described as follows: cysteamine reactivity assessed as second-order reaction rate constant in PBS at pH 7.4 and […] by DTNB spectrophotometric assay.
In data set [10] the target is NACHT, LRR and PYD domains-containing protein 3 (Homo sapiens) (UniProt Q96P20). Briefly: Inhibition of recombinant NLRP3-ATPase (unknown origin) assessed as hydrolysis of ATP at 10 uM. The procedure, abridged: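 Recombinant NLRP3 (0.01 μg) pre-incubated 15 min with compound (10 μM); ATP 250 μM then added and incubated 1 h at 37 °C. ATP hydrolysis quantified as Pi content by colorimetric phosphate detection. Expressed as % inhibition vs vehicle; mean±SEM of ≥3 experiments in duplicate.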

For the next data set, the target named is T2, Caspase-1 (Homo sapiens, UniProt P29466).
T2 sequence (P29466 whole entry): T1 sequence (whole entry)
Briefly: (§4) Inhibition of caspase 1 (unknown origin) using N-acetyl-Tyr-Val-Ala-Asp-para-nitroanilide substrate assessed as rate of para-nitroanilide release by spectrophotometric assay. The gist of the method:
as §3

Data set [11] deals with T1, Caspase-1 (Homo sapiens). The description is as §4. The gist of the method: as §3
Data set [12] concerns the target T1, Caspase-1 (Homo sapiens). Briefly: Inhibition of caspase 1 (unknown origin) using N-acetyl-Tyr-Val-Ala-Asp-para-nitroanilide substrate assessed as rate of para-nitroanilide release at 10 uM by spectrophotometric assay. The procedure, abridged: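 Caspase-1 enzyme from THP-1 cultures (50 U) pre-incubated 15 min with compound (10 μM) in reaction buffer at 37 °C. Ac-YVAD-pNA substrate (200 μM) added; pNA release monitored continuously at 405 nm over 1 h. Reported as % inhibition vs vehicle; mean±SEM, ≥3 experiments in duplicate.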

Activity calls are given as the source filed them.

Chain of NACHT, LRR and PYD domains-containing protein 3 (Homo sapiens) (Q96P20 whole entry, the tested form may be a part): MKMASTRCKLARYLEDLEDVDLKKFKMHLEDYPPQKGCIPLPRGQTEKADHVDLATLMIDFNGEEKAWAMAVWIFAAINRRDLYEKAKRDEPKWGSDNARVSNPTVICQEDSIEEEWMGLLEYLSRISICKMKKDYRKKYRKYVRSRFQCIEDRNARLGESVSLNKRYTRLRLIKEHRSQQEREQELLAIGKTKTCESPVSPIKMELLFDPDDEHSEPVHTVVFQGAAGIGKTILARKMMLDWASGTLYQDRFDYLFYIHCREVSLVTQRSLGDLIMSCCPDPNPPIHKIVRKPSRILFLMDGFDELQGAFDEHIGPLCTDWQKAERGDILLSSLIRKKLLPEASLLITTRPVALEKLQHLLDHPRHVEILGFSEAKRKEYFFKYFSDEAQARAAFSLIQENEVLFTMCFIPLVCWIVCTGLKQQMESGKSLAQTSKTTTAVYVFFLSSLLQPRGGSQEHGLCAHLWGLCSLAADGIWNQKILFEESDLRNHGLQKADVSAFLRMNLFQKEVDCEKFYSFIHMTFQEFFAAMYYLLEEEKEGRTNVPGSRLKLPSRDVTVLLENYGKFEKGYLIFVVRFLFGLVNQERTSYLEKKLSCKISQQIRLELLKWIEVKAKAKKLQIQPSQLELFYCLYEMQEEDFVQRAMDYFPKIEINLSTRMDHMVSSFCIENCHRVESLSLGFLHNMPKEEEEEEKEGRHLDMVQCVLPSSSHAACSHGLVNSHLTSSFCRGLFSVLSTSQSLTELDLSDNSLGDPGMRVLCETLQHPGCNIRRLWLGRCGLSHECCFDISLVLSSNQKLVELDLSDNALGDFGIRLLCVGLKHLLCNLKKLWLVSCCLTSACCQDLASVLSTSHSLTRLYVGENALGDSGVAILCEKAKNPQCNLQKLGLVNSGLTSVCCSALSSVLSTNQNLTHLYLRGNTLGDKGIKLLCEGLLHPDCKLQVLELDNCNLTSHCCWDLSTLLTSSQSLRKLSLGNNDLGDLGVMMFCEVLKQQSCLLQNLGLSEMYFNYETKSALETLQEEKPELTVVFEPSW

Broadly, the inhibition is how much of the control response was suppressed. In general, pEC50 refers to the EC50 on a negative log10 scale, so that one unit is a factor of ten. For the compound `C=C(C(=O)OCC)C(O)c1ccccc1[N+](=O)[O-]` (stereo unspecified), the inhibition entry in the data set on THP-1 is “Dose-dependent effect”. Moreover, the figures for the negative-log EC50 (pEC50) in data set [1] and in data set [4] were 6.7 and 6.5, respectively. Besides, the CC50 at 72 h in [2] came out at 7.8 µM. Also, in [3], the inhibition at 10 µM came out at 63.7%.
For orientation: Ki means a dissociation constant, usually derived from enzyme kinetics or from competition with a known ligand. Take `C=C(C(=O)OCC)C(O)c1ccccc1Cl` (stereo unspecified): the inhibition entry was “Dose-dependent effect” in the data set with THP-1, “Dose-dependent effect” at Caspase-1 (Homo sapiens) [6], “tde” at Caspase-1 (Homo sapiens) [7] and 51.8% in [10]. Besides, the negative-log EC50 (pEC50) in data set [1] turned out to be 6.8; in [4] it was 6.9. Also, the result in data set [5] and in [8] was Active. For the same compound, the CC50 at 72 h in data set [2] is 67 µM. Further, the inhibition at 10 µM in data set [3] came out at 75.1%. Further, in data set [9], the k2 is 0.866 M⁻¹ s⁻¹. Also, the inhibition constant (Ki) on Caspase-1 worked out at 9.6 µM. Further, the Kinact at Caspase-1 (Homo sapiens) [11] was 3.2 s⁻¹.
As to `C=C(C(=O)OCC)C(OCCC(=O)OCC)c1ccc(Cl)cc1Cl` (stereo unspecified), in the data set with THP-1, the inhibition result is “Dose-dependent effect”. Also, the negative-log EC50 (pEC50) is 6.7 in [1] and 7.1 in [4]. In addition, in data set [2], the CC50 at 72 h is above 100 µM. In addition, the inhibition at 10 µM in [3] came to 43.9%.
As for `C=C(C(=O)OCC)C(O)c1ccccc1F` (stereo unspecified), in the data set with THP-1, the inhibition result is “Dose-dependent effect”. The results for the negative-log EC50 (pEC50) in data set [1] and in data set [4] were 6.6 and 6.8, respectively. Further, the CC50 at 72 h in data set [2] turned out to be 25.4 µM. The inhibition at 10 µM in data set [3] is 82.3%.
Regarding `C=C1C(=O)O[C@@H]2C3O[C@]3(C)CC/C=C(\C)CC[C@@H]12` (stereo partly specified), the inhibition entry with THP-1 was “Dose-dependent effect”; on Caspase-1 (Homo sapiens) [6] it was “Dose-dependent effect”; on Caspase-1 (Homo sapiens) [7], “tde”; in [10] it was 25.9%. Besides, the pEC50 in data set [1] turned out to be 6.3; in [4], 6.9. Moreover, in [2], the CC50 at 72 h came out at 20.1 µM. Moreover, in [3], the inhibition at 10 µM was 100%. Besides, the k2 in data set [9] was 47.9 M⁻¹ s⁻¹. On Caspase-1, the Ki worked out at 10.6 µM. In addition, on Caspase-1 (Homo sapiens) [11], the Kinact came out at 4 s⁻¹.
Turning to `C/C=C(/C(=O)OCC)C(O)c1ccccc1Cl` (stereo unspecified), the inhibition result with THP-1 was “Dose-dependent effect”. Also, the pEC50 amounted to 6.8 in [1] and 6.9 in data set [4]. Moreover, the CC50 at 72 h in data set [2] worked out at 73.8 µM. Further, in data set [3], the inhibition at 10 µM was determined as 31.8%.
`C/C=C(\C(=O)OCC)C(O)c1ccccc1Cl` (stereo unspecified): the values for the inhibition result (in the data set with THP-1; on Caspase-1 (Homo sapiens) [12]; in data set [10]) were “Dose-dependent effect”, 25.4% and 23.3%, respectively. The pEC50 was 6.3 in data set [1] and 7 in [4]. For the same compound, the CC50 at 72 h in data set [2] was determined as 80.1 µM. For the same compound, the inhibition at 10 µM in [3] was determined as 36.2%. Further, in data set [9], the k2 was determined as 0.126 M⁻¹ s⁻¹.
`C=C(C(=O)OCC)C(OCCC(=O)OCC)c1c(Cl)cccc1Cl` (stereo unspecified): in the data set on THP-1, the inhibition result was “Dose-dependent effect”. The pEC50 in data set [1] and in data set [4] was 6.9 each time. Further, the CC50 at 72 h in data set [2] is above 100 µM. In addition, the inhibition at 10 µM in data set [3] is 68.8%.
On to `C=C(C#N)C(O)c1ccccc1Cl` (stereo unspecified), for which, in data set [2], the CC50 at 72 h is 11.6 µM. Moreover, in data set [3], the inhibition at 10 µM stood at 83%. For the same compound, the inhibition at Caspase-1 (Homo sapiens) [12] amounted to 36.2%; in data set [10], 80.5%. For the same compound, the k2 in [9] was determined as 0.777 M⁻¹ s⁻¹.
Turning to `C=C(C(=O)O)C(O)c1ccccc1Cl` (stereo unspecified), in [2], the CC50 at 72 h was above 100 µM. Also, in data set [3], the inhibition at 10 µM stood at 42%. In addition, the k2 in [9] amounted to 0.117 M⁻¹ s⁻¹. The inhibition in [10] is 80.2%.
